Key:
CCRF-CEM = assay: Growth inhibition of human CCRF-CEM cells after 48 hrs by SRB assay; type: functional
Summary of the method: (§1)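 NCI 60-cell-line screen. Cells grown in RPMI1640 with 5% fetal calf serum and 2 mM L-glutamine, with inoculum density set by cell line. Preincubated 24 h, then given compound in DMSO at 10^-4 to 10^-8 M (five 10-fold steps) for 48 h continuous exposure. Growth measured by SRB protein assay. GI50, TGI and LC50 reported as –log molar.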

K562 = assay: Growth inhibition of human K562 cells after 48 hrs by SRB assay; type: functional; conditions: K562, 48 h; summary of the method: as §1
MOLT-4 = assay: Growth inhibition of human MOLT4 cells after 48 hrs by SRB assay; type: functional; conditions: MOLT-4, 48 h; summary of the method: as §1
[1] = Growth inhibition of human […] cells after 48 hrs by SRB assay; type: functional; summary of the method: as §1
SR = assay: Growth inhibition of human SR cells after 48 hrs by SRB assay; type: functional; summary of the method: as §1
HOP-62 = assay: Growth inhibition of human HOP62 cells after 48 hrs by SRB assay; type: functional; conditions: HOP-62, 48 h; summary of the method: as §1
NCI-H322M = assay: Growth inhibition of human NCI-H322M cells after 48 hrs by SRB assay; type: functional; summary of the method: as §1
NCI-H522 = assay: Growth inhibition of human NCI-H522 cells after 48 hrs by SRB assay; type: functional; conditions: NCI-H522, 48 h; summary of the method: as §1
COLO 205 = assay: Growth inhibition of human COLO205 cells after 48 hrs by SRB assay; type: functional; conditions: COLO 205, 48 h; summary of the method: as §1
HCT-116 = assay: Growth inhibition of human HCT116 cells after 48 hrs by SRB assay; type: functional; conditions: HCT-116, 48 h; summary of the method: as §1
HCT-15 = assay: Growth inhibition of human HCT15 cells after 48 hrs by SRB assay; type: functional; conditions: HCT-15, 48 h; summary of the method: as §1
SW-620 = assay: Growth inhibition of human SW620 cells after 48 hrs by SRB assay; type: functional; conditions: SW-620, 48 h; summary of the method: as §1
SF-268 = assay: Growth inhibition of human SF268 cells after 48 hrs by SRB assay; type: functional; conditions: SF-268, 48 h; summary of the method: as §1
SF-295 = assay: Growth inhibition of human SF295 cells after 48 hrs by SRB assay; type: functional; conditions: SF-295, 48 h; summary of the method: as §1
SF-539 = assay: Growth inhibition of human SF539 cells after 48 hrs by SRB assay; type: functional; conditions: SF-539, 48 h; summary of the method: as §1
SNB-75 = assay: Growth inhibition of human SNB75 cells after 48 hrs by SRB assay; type: functional; conditions: SNB-75, 48 h; summary of the method: as §1
U-251 = assay: Growth inhibition of human U251 cells after 48 hrs by SRB assay; type: functional; conditions: U-251, 48 h; summary of the method: as §1
Malme-3M = assay: Growth inhibition of human MALME-3M cells after 48 hrs by SRB assay; type: functional; conditions: read-out: pTGI (converted); summary of the method: as §1
M14 = assay: Growth inhibition of human M14 cells after 48 hrs by SRB assay; type: functional; conditions: M14, 48 h; summary of the method: as §1
SK-MEL-2 = assay: Growth inhibition of human SK-MEL-2 cells after 48 hrs by SRB assay; type: functional; conditions: SK-MEL-2, 48 h; summary of the method: as §1
MDA-MB-435 = assay: Growth inhibition of human MDA-MB-435 cells after 48 hrs by SRB assay; type: functional; conditions: MDA-MB-435, 48 h; summary of the method: as §1
SK-MEL-28 = assay: Growth inhibition of human SK-MEL-28 cells after 48 hrs by SRB assay; type: functional; conditions: SK-MEL-28, 48 h; summary of the method: as §1
SK-MEL-5 = assay: Growth inhibition of human SK-MEL-5 cells after 48 hrs by SRB assay; type: functional; conditions: SK-MEL-5, 48 h; summary of the method: as §1
UACC-62 = assay: Growth inhibition of human UACC62 cells after 48 hrs by SRB assay; type: functional; conditions: UACC-62, 48 h; summary of the method: as §1
OVCAR-4 = assay: Growth inhibition of human OVCAR4 cells after 48 hrs by SRB assay; type: functional; conditions: OVCAR-4, 48 h; summary of the method: as §1
OVCAR-8 = assay: Growth inhibition of human OVCAR8 cells after 48 hrs by SRB assay; type: functional; conditions: OVCAR-8, 48 h; summary of the method: as §1
SK-OV-3 = assay: Growth inhibition of human SKOV3 cells after 48 hrs by SRB assay; type: functional; conditions: SK-OV-3, 48 h; summary of the method: as §1
CAKI-1 = assay: Growth inhibition of human Caki1 cells after 48 hrs by SRB assay; type: functional; conditions: CAKI-1, 48 h; summary of the method: as §1
TK-10 = assay: Growth inhibition of human TK10 cells after 48 hrs by SRB assay; type: functional; conditions: TK-10, 48 h; summary of the method: as §1
UO-31 = assay: Growth inhibition of human UO31 cells after 48 hrs by SRB assay; type: functional; conditions: UO-31, 48 h; summary of the method: as §1
PC-3 = assay: Growth inhibition of human PC3 cells after 48 hrs by SRB assay; type: functional; conditions: PC-3, 48 h; summary of the method: as §1
DU-145 = assay: Growth inhibition of human DU145 cells after 48 hrs by SRB assay; type: functional; conditions: DU-145, 48 h; summary of the method: as §1
MCF7 = assay: Growth inhibition of human MCF7 cells after 48 hrs by SRB assay; type: functional; conditions: MCF7, 48 h; summary of the method: as §1
BT-549 = assay: Growth inhibition of human BT549 cells after 48 hrs by SRB assay; type: functional; conditions: BT-549, 48 h, read-out: pTGI (converted); summary of the method: as §1
T47D = assay: Growth inhibition of human T47D cells after 48 hrs by SRB assay; type: functional; conditions: read-out: pTGI (converted); summary of the method: as §1
NCI-H460 = assay: Cytotoxicity against human NCI-H460 cells after 72 hrs by SRB assay; type: functional, cell-based; conditions: NCI-H460, 72 h
Summary of the method: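 NCI-H460 (ATCC) cells seeded in 96-well plates in growth medium. Scalar drug concentrations added 24 h after plating, then 72 h exposure. Surviving cells stained with sulforhodamine B, OD read at 570 nm. IC50 (50% growth inhibition) fitted from dose–response curves. Mean ± SE of at least three independent experiments.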

SMILES: COc1cc(C2CC(c3cccc(Br)c3)=NN2C(C)=O)cc(OC)c1OC (configuration not stated)
- GI50 (CCRF-CEM): 316 nM
- TGI (CCRF-CEM; read-out: pTGI (converted)): 2000 nM
- GI50 (K562): 126 nM
- TGI (K562; read-out: pTGI (converted)): 12600 nM
- GI50 (MOLT-4): 316 nM
- TGI (MOLT-4; read-out: pTGI (converted)): 1580 nM
- GI50 [1]: 158 nM
- TGI ([1]; read-out: pTGI (converted)): 631 nM
- GI50 (SR): 39.8 nM
- TGI (SR; read-out: pTGI (converted)): > 100000 nM
- GI50 (HOP-62): 1000 nM
- TGI (HOP-62; read-out: pTGI (converted)): 79400 nM
- GI50 (NCI-H322M): 501 nM
- TGI (NCI-H322M; read-out: pTGI (converted)): > 100000 nM
- GI50 (NCI-H522): 398 nM
- GI50 (COLO 205): 200 nM
- TGI (COLO 205; read-out: pTGI (converted)): 631 nM
- GI50 (HCT-116): 501 nM
- TGI (HCT-116; read-out: pTGI (converted)): > 100000 nM
- GI50 (HCT-15): 316 nM
- TGI (HCT-15; read-out: pTGI (converted)): 31600 nM
- GI50 (SW-620): 316 nM
- TGI (SW-620; read-out: pTGI (converted)): > 100000 nM
- GI50 (SF-268): 1000 nM
- TGI (SF-268; read-out: pTGI (converted)): 79400 nM
- GI50 (SF-295): 200 nM
- TGI (SF-295; read-out: pTGI (converted)): 12600 nM
- GI50 (SF-539): 316 nM
- TGI (SF-539; read-out: pTGI (converted)): 10000 nM
- GI50 (SNB-75): 398 nM
- TGI (SNB-75; read-out: pTGI (converted)): > 100000 nM
- GI50 (U-251): 501 nM
- TGI (U-251; read-out: pTGI (converted)): 31600 nM
- TGI (Malme-3M): 50100 nM
- GI50 (M14): 631 nM
- TGI (M14; read-out: pTGI (converted)): 63100 nM
- GI50 (SK-MEL-2): 20000 nM
- TGI (SK-MEL-2; read-out: pTGI (converted)): 79400 nM
- GI50 (MDA-MB-435): 50.1 nM
- TGI (MDA-MB-435; read-out: pTGI (converted)): 251 nM
- GI50 (SK-MEL-28): 794 nM
- TGI (SK-MEL-28; read-out: pTGI (converted)): 63100 nM
- GI50 (SK-MEL-5): 251 nM
- TGI (SK-MEL-5; read-out: pTGI (converted)): 12600 nM
- GI50 (UACC-62): 200 nM
- TGI (UACC-62; read-out: pTGI (converted)): 20000 nM
- GI50 (OVCAR-4): 631 nM
- TGI (OVCAR-4; read-out: pTGI (converted)): > 100000 nM
- GI50 (OVCAR-8): 631 nM
- TGI (OVCAR-8; read-out: pTGI (converted)): > 100000 nM
- GI50 (SK-OV-3): 501 nM
- TGI (SK-OV-3; read-out: pTGI (converted)): 63100 nM
- GI50 (CAKI-1): 251 nM
- TGI (CAKI-1; read-out: pTGI (converted)): 39800 nM
- GI50 (TK-10): 12600 nM
- TGI (TK-10; read-out: pTGI (converted)): 63100 nM
- GI50 (UO-31): 12600 nM
- TGI (UO-31; read-out: pTGI (converted)): > 100000 nM
- GI50 (PC-3): 200 nM
- TGI (PC-3; read-out: pTGI (converted)): 31600 nM
- GI50 (DU-145): 398 nM
- TGI (DU-145; read-out: pTGI (converted)): 12600 nM
- GI50 (MCF7): 158 nM
- TGI (MCF7; read-out: pTGI (converted)): 15800 nM
- TGI (BT-549): 39800 nM
- TGI (T47D): 39800 nM
- IC50 (NCI-H460): 350 nM
